Experiment [1] relates to HCT-116. The experiment is described as follows: Inhibition of STAT3 protein expression in COX2-negative human HCT116 cells at 10 to 50 uM after 24 hrs by Western blot analysis.
The subject of experiment [2] is HCT-116. The experiment is described as follows: Anticancer activity against human HCT116 cells after 72 hrs by MTT assay. It is filed as functional, cell-based. The conditions noted are these: HCT-116, 72 h. The gist of the method: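 HCT-116 cells, 3,000 per well, given escalating concentrations (5–160 μM or 1–75 μM depending on compound) in triplicate with 10% FBS. Incubation was 72 h at 37°C, then MTT viability read-out at 595 nm absorbance. IC50 was derived by curve fitting.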
For orientation: Tetrazolium assays rely on reduction of a dye to a coloured formazan, in cell work by metabolically active cells.

The target in experiment [3] is Signal transducer and activator of transcription 3 (Homo sapiens) (UniProt P40763). Nature of the experiment: Inhibition of IL-6-induced STAT3 phosphorylation in human PANC1 cells at 25 to 50 µM pretreated 2 hrs prior to IL-6 challenge measured after 30 mins. It is filed as cell-based. The conditions noted are these: PANC-1. In short, it runs like this: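 PANC-1 cells were serum-starved for 24 h, then pretreated with 25 or 50 μM compound for 2 h. They were then stimulated with IL-6 at 50 ng/ml for 30 min, and STAT3 phosphorylation was assessed.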

The target in experiment [4] is Signal transducer and activator of transcription 1 (Homo sapiens) (UniProt P42224). Nature of the experiment: Inhibition of interferon gamma induced STAT1 phosphorylation in human PANC1 cells at […] pretreated 2 hrs prior to interferon-gamma challenge measured after 30. The conditions noted are these: PANC-1.
The target in experiment [5] is Signal transducer and activator of transcription 3 (Homo sapiens) (UniProt P40763). Nature of the experiment: Inhibition of STAT3 SH2 domain phosphorylation at Tyr705 in COX2-negative human HCT116 cells after 24 hrs by Western blot analysis. The conditions noted are these: HCT-116. Background: In western blotting, separated proteins are transferred to a membrane and probed.

Activity calls are given as the source filed them. No cut-off for these calls is given here.

Signal transducer and activator of transcription 3 (Homo sapiens), sequence (P40763 whole entry, the tested form may be a part): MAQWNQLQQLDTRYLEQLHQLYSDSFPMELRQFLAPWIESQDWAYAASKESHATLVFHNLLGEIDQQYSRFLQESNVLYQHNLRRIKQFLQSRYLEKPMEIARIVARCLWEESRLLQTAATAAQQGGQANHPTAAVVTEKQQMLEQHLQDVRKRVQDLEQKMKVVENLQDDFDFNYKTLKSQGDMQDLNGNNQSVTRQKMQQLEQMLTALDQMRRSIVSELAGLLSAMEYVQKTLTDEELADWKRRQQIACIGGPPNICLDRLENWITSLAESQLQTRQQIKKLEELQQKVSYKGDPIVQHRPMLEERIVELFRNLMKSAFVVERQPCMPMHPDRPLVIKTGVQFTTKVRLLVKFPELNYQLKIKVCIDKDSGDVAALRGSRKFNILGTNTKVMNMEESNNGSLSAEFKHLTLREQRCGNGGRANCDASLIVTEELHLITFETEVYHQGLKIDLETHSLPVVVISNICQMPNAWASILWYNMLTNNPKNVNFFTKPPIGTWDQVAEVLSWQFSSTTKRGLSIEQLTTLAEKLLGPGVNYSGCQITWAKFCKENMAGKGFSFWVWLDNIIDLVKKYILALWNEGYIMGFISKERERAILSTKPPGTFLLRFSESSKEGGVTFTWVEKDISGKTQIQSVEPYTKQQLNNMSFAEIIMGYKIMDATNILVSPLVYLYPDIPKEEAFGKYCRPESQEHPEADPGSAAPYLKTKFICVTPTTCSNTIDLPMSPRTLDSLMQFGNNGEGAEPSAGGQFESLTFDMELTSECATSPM
Signal transducer and activator of transcription 1 (Homo sapiens), sequence (P42224 whole entry, looked up, the tested form may be a part): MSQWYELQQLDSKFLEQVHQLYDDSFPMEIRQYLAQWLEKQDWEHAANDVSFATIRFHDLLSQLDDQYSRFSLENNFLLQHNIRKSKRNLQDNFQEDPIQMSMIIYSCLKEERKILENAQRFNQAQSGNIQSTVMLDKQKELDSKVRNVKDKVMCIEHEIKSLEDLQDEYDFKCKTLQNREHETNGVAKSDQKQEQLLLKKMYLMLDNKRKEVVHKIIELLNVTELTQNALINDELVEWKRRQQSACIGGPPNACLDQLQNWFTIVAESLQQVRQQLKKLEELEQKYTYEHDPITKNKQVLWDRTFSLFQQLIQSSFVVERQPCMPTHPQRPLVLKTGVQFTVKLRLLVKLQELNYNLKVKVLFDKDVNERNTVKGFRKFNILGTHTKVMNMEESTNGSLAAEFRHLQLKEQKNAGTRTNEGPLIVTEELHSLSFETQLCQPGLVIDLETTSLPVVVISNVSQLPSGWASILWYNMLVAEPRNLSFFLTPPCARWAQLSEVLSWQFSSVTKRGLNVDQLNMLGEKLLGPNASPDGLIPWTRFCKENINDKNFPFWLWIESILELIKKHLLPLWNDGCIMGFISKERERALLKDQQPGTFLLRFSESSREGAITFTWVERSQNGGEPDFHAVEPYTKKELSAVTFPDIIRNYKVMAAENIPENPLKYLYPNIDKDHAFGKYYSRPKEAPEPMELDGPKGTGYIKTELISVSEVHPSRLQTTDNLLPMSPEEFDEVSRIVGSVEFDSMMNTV

Broadly, the IC50 is the point on the concentration scale where inhibition reaches its midpoint. A low value points to greater potency. Regarding `Cc1ccc(-c2cc(C(F)(F)F)nn2-c2ccc(S(N)(=O)=O)cc2)cc1` [CELECOXIB], the inhibition entry in experiment [1] and in experiment [4] was “inactive” each time. Besides, 43.3 µM corresponded to half-maximal inhibition in experiment [2] (IC50). Also, the inhibition entry in experiment [3] was “Active”. In addition, the inhibition result in experiment [5] was “Dose-dependent effect”.
For `Cc1ccc(Cc2cc(-c3ccc(Br)cc3)n(-c3ccc(S(N)(=O)=O)cc3)n2)cc1`, the inhibition entry in experiment [1] is “inactive”. In experiment [2], the IC50 is 9.7 µM. In experiment [5], the inhibition entry is “Dose-dependent effect”.
In the same order, the values of `NS(=O)(=O)c1ccc(-n2nc(C(=O)NN3CCCCC3)cc2-c2ccc(-c3ccccc3)cc2)cc1` are “inactive”, 10.1 µM and “Dose-dependent effect”.
